Protection from cytokine-induced ATP loss data for 36 compounds are collected here from PubChem BioAssay AID488910 (Broad Institute, 2010).

About 25 (0.1%) of roughly 20,000 compounds were called active. Many of the other results were omitted from the sample, so actives are more common in it than they were. Values without a mark were called inactive.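 Rule for the calls: active = mean replicate protection from cytokine-induced ATP loss at least 50% and at least 75% of replicates each reaching 50%; inconclusive = meets only one of the two criteria, mean or replicate share; inactive = fails both the mean and replicate share criteria.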

This test is described as follows: protection of INS-1E cells from cytokine death, primary screen, ATP luminescence, single point (AID 488910). As to conditions: INS-1E cytokine-induced death, 48 h, at 10 µM, stronger effect = higher value, normalised: neutral wells 0, positive control 100. A digest of the protocol:
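Assay system: INS-1E rat insulinoma cells. Amount: 8000 cells per well. Medium: phenol-red-free RPMI with 5% fetal bovine serum. Reagent: IL-1β, TNF-α and IFN-γ cytokine mix. Doses: one compound concentration, pin transfer. Schedule: 48 h co-treatment, 10 min post-lysis read. Detection: CellTiter-Glo luminescence measuring cellular ATP.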
Turning to `C[C@@H]1CN([C@@H](C)CO)C(=O)c2cc(NC(=O)CCN3CCOCC3)ccc2O[C@@H]1CN(C)S(=O)(=O)c1ccccc1`, the protection from cytokine-induced ATP loss is 8.45%.
The result for `C[C@@H]1CN([C@H](C)CO)C(=O)c2cccc(NC(=O)C3CCCCC3)c2O[C@@H]1CN(C)C(=O)NC1CCCCC1` reads 6.03%.
For `Cc1noc(C)c1S(=O)(=O)N(C)C[C@@H]1Oc2c(NS(=O)(=O)c3cn(C)cn3)cccc2C(=O)N([C@@H](C)CO)C[C@H]1C` the value was 4.74%; for `C[C@H]1CN([C@@H](C)CO)C(=O)Cc2cc(NC(=O)Cn3cnnn3)ccc2O[C@H]1CN(C)Cc1ccc(C(=O)O)cc1`, 10.1%; for `Cc1ccc(S(=O)(=O)Nc2ccc3c(c2)CC(=O)N([C@@H](C)CO)C[C@H](C)[C@H](CN(C)Cc2ccccc2)O3)cc1`, 12.2%.
Consider `CC(C)NC(=O)N(C)C[C@H]1Oc2ccc(NC(=O)Cn3cnnn3)cc2CC(=O)N([C@H](C)CO)C[C@H]1C`, for which the protection from cytokine-induced ATP loss is -1.35%.
The result for `Cc1ccc(S(=O)(=O)Nc2cccc3c2O[C@@H](CN(C)S(=O)(=O)c2cccs2)[C@@H](C)CN([C@@H](C)CO)C3=O)cc1` reads -0.391%; that for `C[C@@H]1CCCCO[C@@H](CN(C)C(=O)CCCN(C)C)[C@@H](C)CN([C@H](C)CO)C(=O)c2cc(NC(=O)Nc3ccc(F)cc3)ccc2O1`, 9.84%; that for `COc1ccc(NC(=O)Nc2ccc3c(c2)C(=O)N([C@H](C)CO)C[C@H](C)[C@H](CN(C)C(=O)Nc2c(C)noc2C)OCCCC[C@@H](C)O3)cc1`, 12%.
For `Cc1noc(C)c1NC(=O)N(C)C[C@H]1Oc2c(NS(=O)(=O)c3cccs3)cccc2C(=O)N([C@@H](C)CO)C[C@@H]1C` the value was 3.62%.
For the compound `C[C@@H]1CN([C@H](C)CO)C(=O)c2cc(NS(C)(=O)=O)ccc2O[C@@H]1CN(C)S(C)(=O)=O`, the protection from cytokine-induced ATP loss is 6.6%.
The result for `Cc1ccc(S(=O)(=O)N(C)C[C@@H]2Oc3ccc(NC(=O)c4ccncc4)cc3CC(=O)N([C@H](C)CO)C[C@H]2C)cc1` reads -0.881%.
`COc1cc(/C=N\NC(=O)CCCCCCC(=O)NO)c(Br)cc1O`: the protection from cytokine-induced ATP loss is 77.6% (active).
In the case of `COc1ccc(NC(=O)N(C)C[C@@H]2Oc3c(NS(=O)(=O)c4ccc(OC)cc4)cccc3C(=O)N([C@H](C)CO)C[C@@H]2C)cc1`, the protection from cytokine-induced ATP loss was 8.49%.
Regarding `C[C@H]1CN([C@@H](C)CO)C(=O)c2cc(NC(=O)Cn3cnnn3)ccc2O[C@@H]1CN(C)C(=O)Nc1ccccc1`, the protection from cytokine-induced ATP loss was 2.24%.
The result for `COc1ccc(CN(C)C[C@H]2Oc3c(NS(=O)(=O)c4ccccc4)cccc3C(=O)N([C@@H](C)CO)C[C@H]2C)cc1` reads 2.69%; that for `Cc1ccc(S(=O)(=O)Nc2ccc3c(c2)C(=O)N([C@H](C)CO)C[C@H](C)[C@@H](CN(C)C(=O)NC(C)C)OCCCC[C@@H](C)O3)cc1`, 12.2%.
As to `Cc1ccc(S(=O)(=O)Nc2ccc3c(c2)C(=O)N([C@H](C)CO)C[C@H](C)[C@@H](CN(C)C(=O)Nc2ccc4c(c2)OCO4)OCCCC[C@@H](C)O3)cc1`, the protection from cytokine-induced ATP loss is -3.08%.
The result for `C[C@H](CO)N1C[C@H](C)[C@H](CN(C)S(C)(=O)=O)Oc2c(NC(=O)c3ccc(-c4nccs4)cc3)cccc2C1=O` reads -1.51%; that for `C[C@H](CO)N1C[C@H](C)[C@H](CN(C)C(=O)Nc2ccc(F)cc2)Oc2c(NC(=O)c3cnccn3)cccc2C1=O`, 8.13%.
Take `COc1cc(/C=N/NC(=O)CCCCCCC(=O)Nc2ccccc2O)ccc1O`: the protection from cytokine-induced ATP loss is -6.33%.
For `C[C@H]1CN([C@@H](C)CO)C(=O)c2cc(NS(=O)(=O)c3ccc(Cl)cc3)ccc2O[C@H]1CN(C)Cc1ccc(Oc2ccccc2)cc1` the value was -11.4%; for `Cc1ccc(S(=O)(=O)N(C)C[C@@H]2Oc3c(NC(=O)c4ccncc4)cccc3C(=O)N([C@@H](C)CO)C[C@@H]2C)cc1`, 11.7%.
The result for `CC(C)NC(=O)N(C)C[C@@H]1Oc2ccc(NC(=O)CCCCCC(=O)Nc3ccccc3N)cc2C(=O)N([C@@H](C)CO)C[C@H]1C` reads 12.1%; that for `Cc1noc(C)c1NC(=O)Nc1ccc2c(c1)C(=O)N([C@H](C)CO)C[C@@H](C)[C@@H](CN(C)Cc1ccccc1)O2`, 2.87%.
The result for `O=C(O)CCCCCC(=O)N/N=C/c1ccco1` reads 17.1%; that for `CC(C)NC(=O)Nc1ccc2c(c1)CC(=O)N([C@H](C)CO)C[C@@H](C)[C@H](CN(C)S(=O)(=O)c1ccccc1)O2`, 9.86%.
Turning to `O=C(N/N=C/c1ccc(Oc2ccccc2)cc1)c1ccccn1`, the protection from cytokine-induced ATP loss is 4.62%.
`Cc1ccc(S(=O)(=O)Nc2ccc3c(c2)C(=O)N([C@H](C)CO)C[C@H](C)[C@H](CN(C)Cc2ccccc2)OCCCC[C@@H](C)O3)cc1`: the protection from cytokine-induced ATP loss is -2.3%.
For `Cc1noc(C)c1NC(=O)N(C)C[C@@H]1Oc2ccc(NS(C)(=O)=O)cc2C(=O)N([C@@H](C)CO)C[C@@H]1C`, the protection from cytokine-induced ATP loss is 1.81%.
For `Cc1ccc(S(=O)(=O)N(C)C[C@@H]2Oc3c(NS(=O)(=O)c4ccc(F)cc4)cccc3C(=O)N([C@@H](C)CO)C[C@H]2C)cc1` the value was 15.4%.
The result for `C[C@H]1CN([C@@H](C)CO)C(=O)Cc2cc(NC(=O)Nc3cccc4ccccc34)ccc2O[C@@H]1CN(C)S(=O)(=O)c1cn(C)cn1` reads 4.42%.
The result for `C[C@@H]1CN([C@H](C)CO)C(=O)c2cccc(NC(=O)Nc3ccc4c(c3)OCO4)c2O[C@H]1CN(C)S(=O)(=O)c1ccc(Cl)cc1` reads -2.56%.
With `Cc1ccc(S(=O)(=O)N(C)C[C@@H]2Oc3c(NC(=O)Nc4ccc(F)cc4)cccc3C(=O)N([C@H](C)CO)C[C@H]2C)cc1`, the protection from cytokine-induced ATP loss was 40.9%.
The result for `C[C@H]1CN([C@@H](C)CO)C(=O)Cc2cc(NC(=O)Nc3ccc(F)cc3)ccc2O[C@H]1CN(C)C(=O)Nc1ccc(C(F)(F)F)cc1` reads -14.8%.
For `C[C@@H]1CN([C@H](C)CO)C(=O)c2cccc(NS(=O)(=O)c3ccccc3)c2O[C@@H]1CN(C)Cc1ccc(C(=O)O)cc1` the value was 2.31%.
